Experimental data reported in PubChem BioAssay AID1556 (The Scripps Research Institute Molecular Screening Center, 2009).
Among all 290,000 compounds or so, about 1,300 (0.45%) were called active. The sample holds actives, similar compounds and a random draw of the others, so the mix is not that of the screen. A number with no mark means an inactive call.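 Rule for the calls: active = inhibition above the mean plus 3 SD of all compounds in the same screening run (cut at about 4.5% in these data); inactive = the rest.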

These molecules were tested on metallo-beta-lactamase IMP-1 (Pseudomonas aeruginosa) (assay: IMP-1 metallo-beta-lactamase inhibitors, primary screen, biochemical, epi-absorbance readout, Pseudomonas aeruginosa enzyme (AID 1556;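 note: 0% = IMP-1 with DMSO and 100% = DMSO wells lacking enzyme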)). Details: purified IMP-1, nitrocefin hydrolysis, epi-absorbance fluorescence; at 5.6 µM; active compounds read high.
Method in brief: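 Assay system: purified IMP-1; Quantity: IMP-1 0.2 nM before substrate addition; Medium: HEPES buffer pH 7.1 with ZnSO4 and Brij 35; Incubation: 15 min enzyme–compound preincubation, then 25 min nitrocefin reaction, 25 °C; Signal: fluorescence quenching readout, ex 480/em 530 nm; Controls: DMSO with and without IMP-1; Repeats: singlicate testing.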

Structure (SMILES)	inhibition
COc1ccc(C2=NS(=O)(=O)N(C)C(C(=O)N3CCCCC3)=C2)cc1	-5.03%
COc1cccc(CSc2nc3nc(C)cc(C)n3n2)c1	-1.34%
CC(=O)c1ccc(-c2ccc(Cn3c(C)nc4cc(N)c(C)nc43)cc2)cc1	-0.56%
NC(=O)c1ccc(NC(=O)COC(=O)c2c3c(nc4ccccc24)/C(=C\c2ccc4c(c2)OCO4)CCC3)cc1	19.6% (active)
Cc1ccccc1C(=O)NC(=S)Nc1ccc(N2CCN(C(=O)c3ccccc3)CC2)cc1	-0.21%
CCOC(=O)CC1C(=O)NCCN1c1nc2c(C)cccn2c(=O)c1/C=C1\SC(=S)N(C(C)CC)C1=O (centres undefined)	-2.03%
COCCOC(=O)c1sc(=S)n(CCOC)c1N	-0.79%
COc1ccc(Cl)cc1S(=O)(=O)Nc1cccc(C(=O)O)c1	-2.2%
O=C(NCCc1ccc(Cl)cc1)C1CC(=O)N(C2CCCCC2)C1 (centres undefined)	-3.24%
O=C(N/N=C/c1coc2ccccc2c1=O)c1cc2ccccc2o1	-0.92%
Cc1ccnc(NC(=O)CCNS(=O)(=O)c2ccc(C)c(C)c2)c1	-3.48%
Cc1cc(C(=O)N/N=C/c2ccc(O)c([N+](=O)[O-])c2)c(C)n1-c1ccc(F)cc1	-0.78%
CCCN(CCC)c1nc2c(C)cccn2c(=O)c1/C=C1/SC(=S)N(Cc2ccco2)C1=O	7.59% (active)
N#C/C(=C\c1cccnc1)C(=O)Nc1ccc(SC(F)F)cc1	-1.66%
COCc1c(C(=O)N/N=C\c2cccnc2)nnn1-c1nonc1N	-2.01%
CCN(CC(=O)Nc1ccc(S(=O)(=O)N2CCCC2)cc1)CC(=O)Nc1cccc(OC)c1	13% (active)
COc1cccc(NC(=O)Cn2c3ccccc3c3nc4n(c(=O)c32)CCS4)c1	-2.36%
Cc1ccc(CNC(=O)C(=O)c2cn(CC(=O)N3CCOCC3)c3ccccc23)cc1	-2.82%
COc1cccc(CNC(=O)C2CC(=O)N(C3CCCCCCC3)C2)c1 (centres undefined)	-1.11%
O=C(O)c1ccc2c3c(cccc13)C(=O)N(OS(=O)(=O)c1ccccc1)C2=O	-1.83%

Structure (SMILES)	inhibition
CC1(C)CC(=O)CC2(C1)NCC(c1ccccc1Cl)c1c2[nH]c2ccccc12 (centres undefined)	-5.43%
CCOC(=O)C1=C(c2ccc(OC)cc2)C(=O)c2ccccc2C1=O	-1.49%
CC(C)N(C(=O)Cn1cc(S(=O)(=O)CC(=O)N2CCOCC2)c2ccccc21)C(C)C	1.49%
Cc1oc2c(F)c(F)c(F)c(F)c2c1S(=O)(=O)Nc1cccc(C(F)(F)F)c1	-0.74%
CCCCc1nc(NCCN)c(C#N)c2c1CSC(C)(C)C2	-1.69%
COc1ccc(C(=O)NNC(=O)c2cnccn2)cc1[N+](=O)[O-]	5.35% (active)
Cc1ccccc1NC(=O)CSc1ccc2nnc(-c3ccccn3)n2n1	-1.21%
Cc1nn(-c2cc(Cl)ccc2N)c(=O)c2ccccc12	-2.53%
Oc1ccc2ccc3cccc[n+]3c2c1	34.3% (active)
CC1CCN(C(=O)CCNC(=O)c2ccccc2)CC1	-1.09%
Cc1ccc(-n2ncc3c2CC(C)(C)CC3NC(=O)CCc2cnn(C)c2)cc1 (centres undefined)	-2.72%
CCCSc1nc2sc3c(c2c(=O)n1-c1ccc(OC)cc1)CCN(C)C3	-1.47%
CN1C(=O)c2cccc3c(N)ccc(c23)C1=O	41.5% (active)
CCOC(CNC(=O)C1CCN(S(=O)(=O)c2ccc3nc4c(c(C(=O)O)c3c2)CC(C)CC4)CC1)OCC (centres undefined)	-0.25%
COc1ccc(Cl)cc1NC(=O)CCS(=O)(=O)c1cc2c(cc1C)NC(=O)CO2	-3.94%
CC(NC(=O)CCCC1CCCCC1)c1ccc(S(N)(=O)=O)cc1 (centres undefined)	-1.72%
C=CCN1CCN(C(=O)CCCc2ccccc2)CC1	-0.18%
COc1ccc(NC(=O)Cn2ncn3c(cc4ccccc43)c2=O)c(OC)c1OC	-2.6%
COC(=O)c1cc(C(=O)NC(C)C2CC3CCC2C3)cc([N+](=O)[O-])c1 (centres undefined)	-3.23%
COc1cccc(OCC(=O)NNC(=O)c2cnccn2)c1	-3%

Structure (SMILES)	inhibition
O=C1CC(Cc2ccccc2)C(=O)N1c1ccc(Cl)cn1 (centres undefined)	-3.13%
COc1ccc2c(CC(=O)Nc3nnc(C4CC4)s3)coc2c1	68.4% (active)
Cc1cc(F)ccc1S(=O)(=O)N1CCCOC1CNC(=O)C(=O)NCCC1=CCCCC1 (centres undefined)	-1.85%
O=C(Nc1ccc(F)cc1)C(=O)c1cn(CC(=O)N2CCOCC2)c2ccccc12	-5.04%
O=C(Nc1ccc([N+](=O)[O-])cc1)C1CC12CCC2 (centres undefined)	-0.64%
O=C(Nc1cccc(F)c1)[C@@H]1CCCN1	-1.96%
N#Cc1ccc(-c2nc3cc(C#N)c(C#N)cc3nc2-c2ccccc2)cc1C#N	-3.53%
Nc1nc(-c2ccccc2)cc(-c2ccccc2)n1	-4.04%
c1ccc(-c2nccc(-c3ccc(-n4cnc5ccccc54)cc3)n2)nc1	15.8% (active)
CCOC(=O)c1cc2cc3ccccc3cc2oc1=O	0.55%
O=C(Nc1ccccc1Cc1ccccc1)c1ccc2c(c1)SC1=NS(=O)(=O)CCN12	-3.52%
O=C(COC(=O)c1c2c(nc3ccccc13)/C(=C\c1cccs1)CCC2)Nc1ccccc1Cl	-3.13%
O=C(NCCCc1ccccc1)C(=O)NCC1OCCN1S(=O)(=O)c1ccccc1 (centres undefined)	-6.52%
C[n+]1ccc(/C=C/c2c[nH]c3ccccc23)cc1	11.3% (active)
Cc1cccc(C)c1NC(=O)N1CC=C(n2c(=O)[nH]c3ccccc32)CC1	-4.93%
CCn1c(=S)sc2c(=O)n(CC(=O)Nc3ccc(OC)cc3)c(C)nc21	-1.8%
COc1cccc(NC(=O)Cn2c3ccc(F)cc3c3nc4n(c(=O)c32)CCS4)c1	7.15% (active)
Cc1nc(CN(C)C(=O)CC2C(=O)NCCN2Cc2ccc(F)cc2)cs1 (centres undefined)	-2.3%
CC(C)c1ccc(N(C(=O)c2ccco2)C(C(=O)NC2CCCC2)c2cccnc2)cc1 (centres undefined)	-1.29%
